Here are results for 31 molecules from ChEMBL document CHEMBL5576155, “Expanding the chemical space of ester of quinoxaline-7-carboxylate 1,4-di-N-oxide derivatives as potential antitubercular agents” (RSC Med Chem, 2024).

Bounds are passed on as bounds.

In data set [1] the test system is Mycobacterium tuberculosis. Kind of data set: Antitubercular activity against Mycobacterium tuberculosis H37Rv assessed as reduction in microbial growth incubated for 10 days under anaerobic condition followed by 28 hrs incubation with aerobic condition further incubated 7 days at 5 % CO2 condition by low-oxygen recovery assay. The format is functional. The following applies: time 436 hrs.

The test system of data set [2] is Mycobacterium tuberculosis. Kind of data set: Antitubercular activity against Mycobacterium tuberculosis H37Rv assessed as reduction in microbial growth by MABA. It is filed as functional. In outline:
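M. tuberculosis H37Rv tested in vitro by modified Alamar blue microplate assay (MABA), with rifampicin and isoniazid as reference drugs. MIC was the lowest drug concentration giving 90% inhibition. Triplicate independent experiments.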

Data set [3] is described as follows: Cytotoxicity against mouse J774.2 cells assessed as reduction in cell viability by MTT assay. It is filed as toxicity, cell-based. Summed up: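 Murine macrophage J774.2 grown in RPMI 1640 with 10% FBS, 1% MEM-NEAA and 100 U mL−1 antibiotic–antifungal, at 37 °C, 5% CO2, humidified. Cells washed and plated at 1 × 10^5 per well. Serial-dilution dose–response run in triplicate, with 0.1% DMSO as negative control. Viability read by MTT colorimetric assay. CC50 derived from the dose–response.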
On the technique in general: Formazan colour is commonly taken as a measure of viable cells.

A short description of data set [4]: Selectivity index, ratio of CC50 for cytotoxicity against mouse J774.2 cell to MIC for antibacterial activity against Mycobacterium tuberculosis H37Rv. The format is toxicity. Conditions: J774.2 cells, read-out: Selectivity Index. In outline: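 CC50 was measured in murine macrophage J774.2 cells grown in RPMI 1640 with 10% FBS, 1% MEM-NEAA and antibiotic–antifungal mix at 37 °C, 5% CO2. 1 × 10^5 cells per well received serial dilutions in triplicate, with 0.1% DMSO as negative control. Viability was read by MTT. SI is CC50 over the MABA MIC against H37Rv.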

On to `CCOC(=O)c1ccc2c(c1)[n+]([O-])c(C(=O)c1cccs1)c(C(F)(F)F)[n+]2[O-]`, for which the MIC in data set [1] was determined as 0.51 µM; in data set [2], 0.24 µM.
Turning to `CC(=O)c1c(C(F)(F)F)[n+]([O-])c2ccc(C(=O)OCC(C)C)cc2[n+]1[O-]`, the MIC in data set [1] amounted to 0.94 µM; in data set [2] it was 0.7 µM. For the same molecule, in data set [3], the cytotoxic concentration (CC50) is 25.4 µM. Besides, the selectivity ratio in data set [4] worked out at 10.2.
The matching figures for `Cc1ccc(NC(=O)c2c(C)[n+]([O-])c3cc(C(=O)OCC(C)C)ccc3[n+]2[O-])c(C)c1`: above 118 µM, above 118 µM, above 200 µM and 10.2.
The corresponding values for `CCCCOC(=O)c1ccc2c(c1)[n+]([O-])c(C(=O)OCc1ccccc1)c(C)[n+]2[O-]` are 1.73 µM, 0.59 µM, above 200 µM and 10.2.
The corresponding values for `CCCCOC(=O)c1ccc2c(c1)[n+]([O-])c(C(=O)OC)c(C)[n+]2[O-]` are 5.24 µM, 0.87 µM, 46.2 µM and 10.2.
For the molecule `CC(C)OC(=O)c1ccc2c(c1)[n+]([O-])c(C(=O)c1cccs1)c(C(F)(F)F)[n+]2[O-]`, the MIC in data set [1] is 0.54 µM; in data set [2], 0.19 µM.
With `CCCCOC(=O)c1ccc2c(c1)[n+]([O-])c(C(=O)OCC)c(C)[n+]2[O-]`, the minimum inhibitory concentration (MIC) is 6.24 µM in data set [1] and 1.38 µM in data set [2]. Moreover, the CC50 in data set [3] was above 200 µM. For the same molecule, in data set [4], the selectivity ratio was 10.2.
The matching figures for `CCCCOC(=O)c1ccc2c(c1)[n+]([O-])c(C(C)=O)c(C(F)(F)F)[n+]2[O-]`: 0.97 µM, 0.62 µM, above 200 µM and 10.2.
The matching figures for `CCCCOC(=O)c1ccc2c(c1)[n+]([O-])c(C(=O)OCC)c(C(F)(F)F)[n+]2[O-]`: 0.87 µM, 0.57 µM, above 200 µM and 10.2.
`Cc1c(C(=O)Nc2ccccc2)[n+]([O-])c2cc(C(=O)OCC(C)C)ccc2[n+]1[O-]`: the MIC is 2.73 µM in data set [1] and 2.56 µM in data set [2]. The 50% cytotoxic concentration (CC50) in data set [3] was above 200 µM. In data set [4], the selectivity ratio was 10.2.
The corresponding values for `CC(C)COC(=O)c1ccc2c(c1)[n+]([O-])c(C(=O)c1ccco1)c(C(F)(F)F)[n+]2[O-]` are 1.65 µM, 0.68 µM, 81.8 µM and 10.2.
The matching figures for `Cc1c(C(=O)c2ccccc2)[n+]([O-])c2cc(C(=O)OCC(C)C)ccc2[n+]1[O-]`: 2.68 µM, 0.95 µM, 34.2 µM and 10.2.
The corresponding values for `CCCCOC(=O)c1ccc2c(c1)[n+]([O-])c(C(=O)Nc1ccccc1)c(-c1ccccc1)[n+]2[O-]` are 9.74 µM, 3.3 µM, 44.1 µM and 10.2.
On to `CC(C)COC(=O)c1ccc2c(c1)[n+]([O-])c(C(=O)c1ccccc1)c(C(F)(F)F)[n+]2[O-]`, for which the MIC in data set [1] came to 0.92 µM; in data set [2], 0.53 µM.
Consider `CC(C)COC(=O)c1ccc2c(c1)[n+]([O-])c(C(=O)Nc1ccccc1)c(-c1ccccc1)[n+]2[O-]`, for which the MIC in data set [1] turned out to be 1.49 µM; in data set [2] it was 0.57 µM. In addition, the CC50 in data set [3] is above 200 µM. Also, in data set [4], the selectivity ratio was found to be 10.2.
Regarding `CCCCOC(=O)c1ccc2c(c1)[n+]([O-])c(C(=O)c1cccs1)c(C(F)(F)F)[n+]2[O-]`, the MIC stood at 0.86 µM in data set [1] and 0.57 µM in data set [2].
Consider `CCCCOC(=O)c1ccc2c(c1)[n+]([O-])c(C(=O)OC(C)(C)C)c(C)[n+]2[O-]`, for which the MIC in data set [1] was 128 µM; in data set [2], 14.7 µM. The CC50 in data set [3] is above 200 µM. The selectivity ratio in data set [4] came to 10.2.
For the molecule `CC(C)COC(=O)c1ccc2c(c1)[n+]([O-])c(C(=O)c1cccs1)c(C(F)(F)F)[n+]2[O-]`, the MIC in data set [1] is 0.77 µM; in data set [2] it was 0.55 µM. For the same molecule, in data set [3], the half-maximal cytotoxic concentration (CC50) came to 43.9 µM. Besides, the selectivity ratio in data set [4] turned out to be 10.2.
Consider `CCCCOC(=O)c1ccc2c(c1)[n+]([O-])c(C(=O)Nc1ccc(Cl)cc1)c(C)[n+]2[O-]`, for which the MIC in data set [1] and in data set [2] was above 117 µM each time. Further, the CC50 in data set [3] turned out to be 50.3 µM. Also, the selectivity ratio in data set [4] came to 10.2.
As for `CC(C)COC(=O)c1ccc2c(c1)[n+]([O-])c(C(=O)c1ccc3ccccc3c1)c(C(F)(F)F)[n+]2[O-]`, the MIC in data set [1] worked out at 2.33 µM; in data set [2], 1.38 µM.
`COC(=O)c1c(C)[n+]([O-])c2ccc(C(=O)OCC(C)C)cc2[n+]1[O-]`: the MIC came to 2.01 µM in data set [1] and 0.84 µM in data set [2].
Consider `CC(=O)c1c(C)[n+]([O-])c2ccc(C(=O)OCC(C)C)cc2[n+]1[O-]`, for which the minimum inhibitory concentration (MIC) in data set [1] amounted to 1.82 µM; in data set [2], 0.94 µM. Moreover, in data set [3], the CC50 was found to be 87.2 µM. The selectivity ratio in data set [4] stood at 10.2.
Consider `CCCCOC(=O)c1ccc2c(c1)[n+]([O-])c(C(=O)c1ccc3ccccc3c1)c(C(F)(F)F)[n+]2[O-]`, for which the MIC in data set [1] came to 3.04 µM; in data set [2], 1.07 µM. The CC50 in data set [3] was above 200 µM. Besides, the selectivity ratio in data set [4] was 10.2.
With `CCCCOC(=O)c1ccc2c(c1)[n+]([O-])c(C(=O)c1ccccc1)c(C(F)(F)F)[n+]2[O-]`, the MIC in data set [1] was determined as 0.88 µM; in data set [2], 0.53 µM. In data set [3], the CC50 was found to be 48.4 µM. The selectivity ratio in data set [4] is 10.2.
The matching figures for `Cc1ccc(NC(=O)c2c(C)[n+]([O-])c3ccc(C(=O)OCC(C)C)cc3[n+]2[O-])c(C)c1`: 12.3 µM, 19.7 µM, above 200 µM and 10.2.
`Cc1c(C(=O)Nc2ccc(Cl)cc2)[n+]([O-])c2cc(C(=O)OCC(C)C)ccc2[n+]1[O-]`: the values for the MIC in data set [1] and in data set [2] were 1.86 µM and 1.63 µM, respectively.
As for `CCCCOC(=O)c1ccc2c(c1)[n+]([O-])c(C(=O)Nc1ccc(C)cc1C)c(C)[n+]2[O-]`, the MIC in data set [1] and in data set [2] was above 118 µM each time.
Turning to `CCCCOC(=O)c1ccc2c(c1)[n+]([O-])c(C(C)=O)c(C)[n+]2[O-]`, the MIC in data set [1] amounted to 2.3 µM; in data set [2], 0.88 µM. In addition, the CC50 in data set [3] worked out at 58.4 µM. For the same molecule, the selectivity ratio in data set [4] was 10.2.
Turning to `CCCCOC(=O)c1ccc2c(c1)[n+]([O-])c(C(=O)c1ccccc1)c(C)[n+]2[O-]`, the results for the MIC in data set [1] and in data set [2] were 5.37 µM and 1.95 µM, respectively. Also, the cytotoxic concentration (CC50) in data set [3] turned out to be 17.7 µM. Besides, in data set [4], the selectivity ratio was 10.2.
With `NNC(=O)c1ccncc1` [ISONIAZID], the MIC is above 933 µM in data set [1] and 2.92 µM in data set [2].
In the case of `CO[C@H]1/C=C/O[C@@]2(C)Oc3c(C)c(O)c4c(O)c(c(/C=N/N5CCN(C)CC5)c(O)c4c3C2=O)NC(=O)/C(C)=C\C=C\[C@H](C)[C@H](O)[C@@H](C)[C@@H](O)[C@@H](C)[C@H](OC(C)=O)[C@@H]1C` [RIFAMPIN], the MIC in data set [1] is 0.06 µM; in data set [2], 0.02 µM.

As usually defined, the MIC is the smallest concentration in the dilution series that meets the test's criterion for growth inhibition. For orientation: CC50 means the concentration that lowers cell viability or growth by half.
